RBBP9 inhibitor: human RBBP9 hydrolase inhibition; O75884; recombinant RBBP9, FP-Rh probe fluorescence polarization; inhibition, % at 7.94 µM; hit rate 0.2% among 220,000; AID 1515;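 active = inhibition above the campaign mean of all tested compounds plus 3 SD, cut at about 14% in these data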;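 note: plate controls were DMSO wells with RBBP9 for no effect and wells lacking RBBP9 protein for full effect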
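Test system – recombinant human RBBP9 · Input – RBBP9 2.5 µM in dispensing solution, pre-mixing · Medium – Tris buffer pH 8.0, NaCl, Pluronic · Schedule – preincubation 30 min plus labeling 45 min at 25 °C · Measured by – fluorescence polarization · Measure – % inhibition · Controls – DMSO and no-protein wells · Replicates – one well per compound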
Wee1 stabilizer: inhibitors of human Wee1 degradation; P30291; hit rate 1.2% among 220,000; AID 1321; HeLa Luc-Wee1K328M stability, luciferase luminescence; 100% = proteasome inhibitor MG132 effect; reporter increase, % at 5 µM;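 active = activation above the mean of all tested compounds plus 3 SD, set per screening run, cut at about 8.8% in these data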;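 note: cells exposed to compound for 20 h before luminescence read; 0% = DMSO alone and 100% = MG132 at 30 µM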
Redox H2O2 prof: compounds producing H2O2 with reducing agent – biochemical, NIH compound library profiling, artefact control for MLSCN library redox annotation, primary screen. DTT-dependent redox cycling H2O2, phenol red/HRP absorbance; 100% = 100 µM peroxide control, 0% = buffer. activation, % at 10 µM. hit rate 0.03% among 200,000. AID 878;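 active = activation of at least 50% relative to the plate's high and low controls in the primary single-dose screen; inactive = activation below 50%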;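 note: compound incubated with DTT at 0.8 mM final as the reducing agent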
p97 inhibitor: blocks human p97 ATPase activity; inhibition, % at 8 µM; hit rate 0.42% among 220,000; recombinant p97 ATPase, Kinase-Glo ATP luminescence, 3 h; AID 1481; P55072; in the data active = inhibition above about 15%;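 note: 0% = DMSO vehicle and 100% = wells lacking enzyme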
PKD1 kinase inh: inhibitors of human PKD1 kinase. PKD1 kinase fluorescence polarization assay. inhibition, % (no concentration beside the values). hit rate 0.056% among 200,000. AID 797; in the data active = inhibition above about 50%
Target sequence (Q15139 whole entry, looked up): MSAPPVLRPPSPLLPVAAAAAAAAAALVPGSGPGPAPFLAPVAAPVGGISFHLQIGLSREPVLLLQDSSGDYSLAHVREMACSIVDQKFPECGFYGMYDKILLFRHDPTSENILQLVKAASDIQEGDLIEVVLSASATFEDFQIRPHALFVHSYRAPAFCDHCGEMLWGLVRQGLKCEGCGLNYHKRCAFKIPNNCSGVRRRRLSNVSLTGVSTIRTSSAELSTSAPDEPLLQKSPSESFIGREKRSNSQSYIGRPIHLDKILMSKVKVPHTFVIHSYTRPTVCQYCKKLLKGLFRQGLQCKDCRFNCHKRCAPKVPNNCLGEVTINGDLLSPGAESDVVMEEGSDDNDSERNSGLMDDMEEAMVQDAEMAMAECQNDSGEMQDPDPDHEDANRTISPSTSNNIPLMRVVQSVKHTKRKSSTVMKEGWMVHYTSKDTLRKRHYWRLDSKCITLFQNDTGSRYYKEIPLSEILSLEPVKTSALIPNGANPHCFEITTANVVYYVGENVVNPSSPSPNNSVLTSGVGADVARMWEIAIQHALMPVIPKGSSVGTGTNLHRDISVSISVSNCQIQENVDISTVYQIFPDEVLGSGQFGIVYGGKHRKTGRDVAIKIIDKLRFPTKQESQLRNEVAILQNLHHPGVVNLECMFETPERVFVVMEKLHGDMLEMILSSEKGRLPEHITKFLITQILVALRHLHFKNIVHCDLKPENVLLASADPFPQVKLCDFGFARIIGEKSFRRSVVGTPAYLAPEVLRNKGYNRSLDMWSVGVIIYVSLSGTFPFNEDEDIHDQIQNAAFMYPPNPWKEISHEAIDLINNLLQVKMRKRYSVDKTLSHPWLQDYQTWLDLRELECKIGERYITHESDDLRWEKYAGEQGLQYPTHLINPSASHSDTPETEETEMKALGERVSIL
Arbovirus anti: blocks arbovirus infection; AID 1251; inhibition, % at 10 µM; hit rate 0.37% among 200,000; arbovirus infection cell-based antiviral screen; in the data active = inhibition above about 30%
Active calls of the source: *; . = no result given. Compounds with a hit are over-represented: about 2.2% of the library has one in this group of screens.

SMILES	RBBP9 inhibitor	Wee1 stabilizer	Redox H2O2 prof	p97 inhibitor	PKD1 kinase inh	Arbovirus anti
CN(C)C(CNC(=O)CN1C(=O)NC2(CCc3ccccc32)C1=O)c1ccco1 (stereo unspecified)	-3	3	1	3	1	0
CCCCNC(=S)Nc1ccc2nc3n(c(=O)c2c1)CCCCC3	-14	0	0	1	-4	0
Cc1ccccc1NC(=S)NN1CCN(C)CC1	-9	0	2	3	-6	4
CC1CC(=O)Nc2ccccc2N1C(=O)Nc1ccc(F)cc1 (stereo unspecified)	-7	0	.	-1	.	.
Cc1nn(C)cc1CN(C)Cc1ccc(OCC(O)CN2CCCCC2)cc1 (stereo unspecified)	2	-2	1	-1	0	34*
COc1ccc(-c2cc(-c3ccccc3O)[nH]n2)cc1	-13	0	-8	-2	-4	0
Cc1cccc(Oc2nc3ccccn3c(=O)c2/C=C(\C#N)C(=O)NC2CCS(=O)(=O)C2)c1 (stereo unspecified)	-8	10*	0	3	7	2
Nc1nc(SCC(=O)Nc2ncc(C(F)(F)F)cc2Cl)n[nH]1	-2	4	0	2	-3	5
CCC(=O)Nc1cccc(NC(=O)c2cccc([N+](=O)[O-])c2)c1	-5	-2	-9	0	-2	9
CC(C)(C)c1c(Cl)c(O)c(-c2ccccc2)c(=O)n1-c1ccccc1	4	3	0	2	-1	84*
CC(C(=O)NCc1ccccn1)c1ccc([N+](=O)[O-])cc1 (stereo unspecified)	1	1	0	0	4	0
CC(NC(=O)C1CCC(CNS(=O)(=O)c2ccccc2)CC1)c1ccc2c(c1)OCCO2 (stereo unspecified)	-5	-1	-1	-4	1	-4
O=C(N/N=C/c1cc2ccccc2[nH]1)c1ccccc1Cl	3	1	.	5	.	.
O=C(NC1=NCCS1)c1cccc(OC(F)F)c1	-4	11*	0	7	-3	7
Cc1c(Cl)cn2c(=O)cc(CN(C)Cc3nc4ccccc4c(=O)[nH]3)nc2c1Cl	-9	-3	-3	-1	11	6
Cn1nnnc1SCc1ccc(Cl)cc1	-10	13*	-1	2	-2	8
O=C(CCCSc1nc2ccccc2[nH]1)NC1CCCCC1	-5	9.4*	-1	-2	-1	9
CSc1cccc(NC(=O)C2CCCN(S(=O)(=O)c3cnc[nH]3)C2)c1 (stereo unspecified)	5	0	-1	17*	-7	8
CC(C)S(=O)(=O)C1=NSC2=NC(=O)/C(=C\c3ccc(-c4cccc(C(=O)O)c4)o3)C(=N)N21	-10	2	-1	13	1	30*
COc1ccc(NC(=O)c2cc3c(=O)n(C)c4ccccc4c3s2)cc1OC	-6	-1	0	2	-9	-14
CC(Sc1ncc(C(F)(F)F)cc1Cl)C(=O)NCC1CCCO1 (stereo unspecified)	2	1	0	-2	-7	2
CCOC(=O)c1nnn(-c2ccc([N+](=O)[O-])cc2)c1C	2	8.8*	0	5	2	20
O=C(N/N=C/c1c[nH]c2ccccc12)c1ccc2c(c1)OCCO2	-3	2	.	10	.	.
O=C(CNCCc1ccccc1)N1CCc2ccccc2C1	0	-3	0	4	2	3
O=C(c1ccc(F)cc1)N1CCN(c2cc(N3CCCCC3)c(F)cc2[N+](=O)[O-])CC1	6	-1	2	0	-2	-4
SMILES	RBBP9 inhibitor	Wee1 stabilizer	Redox H2O2 prof	p97 inhibitor	PKD1 kinase inh	Arbovirus anti
CN(CCCNC(=O)Cn1cccc1C(=O)c1ccccc1)C1CCCCC1	3	2	1	3	4	5
CCOC(=O)NC(=O)/C(N=Nc1ccc(C(F)(F)F)cc1)=C(\C)O	-11	9.9*	-1	-1	0	3
Cc1cc(C)c2c(=O)n(CC(=O)N3CCC(Cc4ccccc4)CC3)sc2n1	-2	-3	-1	0	-13	-6
O=C(Nc1ccccc1C(=O)O)c1ccc(NC(=O)c2ccc(Br)o2)cc1	-16	-2	0	0	-3	46*
Cc1nn(Cc2c(F)c(F)c(F)c(F)c2F)c(C)c1NC(=O)c1cccc(COc2ccccc2Cl)c1	-2	15*	15	1	-12	-13
CCOc1ccc(NC(=O)C(C)Oc2ccccc2C(=O)Nc2ccc(C)c(Cl)c2)cc1 (stereo unspecified)	-8	4	2	2	-2	-25

Screens (PubChem BioAssay)
